Reference: ChEMBL document CHEMBL1145351, “Squalene-derived flexible linkers for bioactive peptides” (Bioorg Med Chem Lett, 2007)
Activity calls are given as the source filed them. No cut-off for these calls is given here.

These molecules were tested against T1, Melanocortin receptor 4 (Homo sapiens, UniProt P32245) (assay: Displacement of Eu-NDP-alpha-MSH from human melanocortin 4 receptor expressed in HEK293 cells).
Format: cell-based
Outline: (§1)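 HEK293 cells overexpressing hMC4R, plated at 12,000 cells/well and grown 3 days. Incubated 40 min at 37 °C, washed 4 times in Tris-HCl/BSA/NaCl, then enhancement solution added for 30 min at 37 °C before time-resolved Eu read-out. IC50 averaged over n independent experiments, each in quadruplicate.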

T1 sequence (P32245 whole entry): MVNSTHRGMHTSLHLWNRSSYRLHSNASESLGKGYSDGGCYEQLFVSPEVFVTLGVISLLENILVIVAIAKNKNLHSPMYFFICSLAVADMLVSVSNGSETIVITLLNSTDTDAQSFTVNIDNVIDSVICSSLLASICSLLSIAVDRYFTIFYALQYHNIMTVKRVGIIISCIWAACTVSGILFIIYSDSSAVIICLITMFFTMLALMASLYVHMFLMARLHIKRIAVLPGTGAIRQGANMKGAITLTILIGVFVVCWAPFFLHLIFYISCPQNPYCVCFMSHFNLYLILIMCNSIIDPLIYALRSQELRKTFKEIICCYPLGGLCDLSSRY

IC50 [nM]	Structure (SMILES)
900	C#CCCCC(=O)N[C@@H](Cc1cnc[nH]1)C(=O)N[C@H](Cc1ccccc1)C(=O)N[C@@H](CCCNC(=N)N)C(=O)N[C@@H](Cc1c[nH]c2ccccc12)C(N)=O
400	CC(C)C(O)CCC(C)C(O)CCC(C)C(CCC(O)C(C)CCC(O)C(C)CCC(OCCCCCCn1cc(CCCC(=O)N[C@@H](Cc2cnc[nH]2)C(=O)N[C@@H](Cc2ccccc2)C(=O)N[C@@H](CCCNC(=N)N)C(=O)N[C@@H](Cc2c[nH]c3ccccc23)C(N)=O)nn1)C(C)C)OCCCCCCn1cc(CCCC(=O)N[C@@H](Cc2cnc[nH]2)C(=O)N[C@@H](Cc2ccccc2)C(=O)NC(CCCNC(=N)N)C(=O)N[C@@H](Cc2c[nH]c3ccccc23)C(N)=O)nn1 (single isomer, unassigned)
1100	N=C(N)NCCC[C@H](NC(=O)C(Cc1ccccc1)NC(=O)[C@@H](N)Cc1cnc[nH]1)C(=O)N[C@@H](Cc1c[nH]c2ccccc12)C(=O)O (stereo in doubt)
3300	CC(C)C(O)CCC(C)C(O)CCC(C)C(O)CCC(OCCCCCCn1cc(CCCC(=O)N[C@@H](Cc2cnc[nH]2)C(=O)N[C@H](Cc2ccccc2)C(=O)N[C@@H](CCCN=C(N)N)C(=O)N[C@@H](Cc2c[nH]c3ccccc23)C(N)=O)nn1)C(C)CCC(O)C(C)CCC(O)C(C)C (some centres not stated)

The molecules below were run against T1, Melanocortin receptor 4 (assay: Displacement of Eu-NDP-alpha-MSH from human melanocortin 4 receptor expressed in HEK293 cells at 1 pM to 10 uM).
Format: cell-based
Outline: as §1

Activity	Structure (SMILES)
inactive	C#CCCCC(=O)N[C@@H](CO)C(N)=O
inactive	CC(C)C(O)CCC(C)C(O)CCC(C)C(CCC(O)C(C)CCC(O)C(C)CCC(OCCCCCCn1cc(CCCC(=O)N[C@@H](CO)C(N)=O)nn1)C(C)C)OCCCCCCn1cc(CCCC(=O)N[C@@H](CO)C(N)=O)nn1 (some centres not stated)
inactive	CC(C)C(O)CCC(C)C(O)CCC(C)C(O)CCC(OCCCCCCn1cc(CCCC(=O)N[C@@H](CO)C(N)=O)nn1)C(C)CCC(O)C(C)CCC(O)C(C)C (some centres not stated)
